Test results taken from ChEMBL document CHEMBL1122206, “Use of adenine nucleotide derivatives to assess the potential of exo-active-site-directed reagents as species- or isozyme-specific enzyme inactivators. 5. Interactions of adenosine 5'-triphosphate derivatives with rat pyruvate kinases, Escherichia coli thymidine kinase, and yeast and rat …” (1982).
Where “and” joins values, the source holds several entries; their conditions need not be identical. Identical values can stand only once. Blank lines part the entries; values can stand above or below the compound they belong to.

How the values were obtained:
[1] = molecular target: T1, Hexokinase-2 (Rattus norvegicus) (UniProt P27881); experiment: Substrate activity against Rat hexokinase II as 1:1 Mg complex at 5.0 mM
T1 sequence (whole entry): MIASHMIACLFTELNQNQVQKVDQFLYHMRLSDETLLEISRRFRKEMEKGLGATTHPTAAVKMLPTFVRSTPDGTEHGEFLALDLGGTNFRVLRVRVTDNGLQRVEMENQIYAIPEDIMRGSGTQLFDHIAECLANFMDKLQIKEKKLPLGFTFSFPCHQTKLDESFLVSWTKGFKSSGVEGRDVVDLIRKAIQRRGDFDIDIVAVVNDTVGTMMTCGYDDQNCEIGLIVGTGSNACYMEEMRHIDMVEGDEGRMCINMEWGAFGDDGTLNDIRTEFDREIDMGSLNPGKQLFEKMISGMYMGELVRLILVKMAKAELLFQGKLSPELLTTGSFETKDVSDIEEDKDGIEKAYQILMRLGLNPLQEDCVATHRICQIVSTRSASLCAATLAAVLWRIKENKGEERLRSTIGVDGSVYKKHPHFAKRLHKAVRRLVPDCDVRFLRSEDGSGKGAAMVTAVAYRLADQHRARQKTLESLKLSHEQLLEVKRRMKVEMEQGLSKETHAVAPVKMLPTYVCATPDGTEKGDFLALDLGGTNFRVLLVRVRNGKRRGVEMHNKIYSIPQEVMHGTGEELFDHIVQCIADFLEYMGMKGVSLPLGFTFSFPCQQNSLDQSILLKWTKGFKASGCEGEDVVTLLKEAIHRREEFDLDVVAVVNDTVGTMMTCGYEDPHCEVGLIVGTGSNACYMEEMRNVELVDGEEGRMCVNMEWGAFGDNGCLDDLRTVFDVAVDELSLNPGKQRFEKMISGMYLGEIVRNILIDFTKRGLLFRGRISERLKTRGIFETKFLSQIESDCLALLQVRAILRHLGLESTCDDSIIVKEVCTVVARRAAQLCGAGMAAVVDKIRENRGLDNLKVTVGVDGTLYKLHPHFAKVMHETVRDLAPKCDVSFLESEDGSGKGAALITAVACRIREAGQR
Method in brief: (§1)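 Hexokinase activity read at 22 °C as A340 change, coupled to glucose-6-phosphate dehydrogenase, in 0.05 M Tris-HCl pH 7.6 with 6.6 mM MgCl2, 10 mM α-D-glucose and 0.93 mM NADP. Donor was 5.0 mM MgATP derivative (1:1 Mg complex) in place of ATP. Yeast HK was isoelectric-focused. Rat HK I and III came from electrofocused liver extract, HK II from dialysed muscle extract.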

[2] = molecular target: T2, Hexokinase-1 (Rattus norvegicus) (UniProt P05708); experiment: Substrate activity for rat hexokinase I as 1:1 Mg complex at 5.0 mM; method in brief: as §1
T2 sequence (whole entry): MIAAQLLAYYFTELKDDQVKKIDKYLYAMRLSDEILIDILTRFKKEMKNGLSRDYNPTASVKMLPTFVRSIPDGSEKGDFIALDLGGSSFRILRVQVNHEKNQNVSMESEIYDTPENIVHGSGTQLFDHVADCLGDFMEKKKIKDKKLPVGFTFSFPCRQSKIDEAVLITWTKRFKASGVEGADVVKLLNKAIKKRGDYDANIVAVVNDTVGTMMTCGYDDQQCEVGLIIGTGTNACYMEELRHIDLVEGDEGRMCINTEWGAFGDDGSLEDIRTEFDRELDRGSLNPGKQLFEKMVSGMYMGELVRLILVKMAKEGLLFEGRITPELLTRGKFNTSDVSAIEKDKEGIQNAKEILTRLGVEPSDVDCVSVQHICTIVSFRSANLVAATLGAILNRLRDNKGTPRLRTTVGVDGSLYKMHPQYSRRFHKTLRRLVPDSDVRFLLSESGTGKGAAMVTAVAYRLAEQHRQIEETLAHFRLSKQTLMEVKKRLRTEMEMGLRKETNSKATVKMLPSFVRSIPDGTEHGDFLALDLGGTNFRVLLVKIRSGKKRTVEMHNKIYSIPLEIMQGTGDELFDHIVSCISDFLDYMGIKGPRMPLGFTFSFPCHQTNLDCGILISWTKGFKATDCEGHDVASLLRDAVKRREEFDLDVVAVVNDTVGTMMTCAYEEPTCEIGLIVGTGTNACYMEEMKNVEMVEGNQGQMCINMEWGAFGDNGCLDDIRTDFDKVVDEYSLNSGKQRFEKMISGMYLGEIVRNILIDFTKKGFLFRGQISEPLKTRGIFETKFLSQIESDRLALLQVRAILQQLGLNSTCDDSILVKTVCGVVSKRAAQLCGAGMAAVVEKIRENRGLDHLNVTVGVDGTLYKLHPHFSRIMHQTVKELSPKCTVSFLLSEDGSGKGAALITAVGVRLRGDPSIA

[3] = molecular target: T3, Hexokinase-3 (Rattus norvegicus) (UniProt P27926); experiment: Substrate activity for rat hexokinase III as 1:1 Mg complex at 5.0 mM; method in brief: as §1
T3 sequence (whole entry): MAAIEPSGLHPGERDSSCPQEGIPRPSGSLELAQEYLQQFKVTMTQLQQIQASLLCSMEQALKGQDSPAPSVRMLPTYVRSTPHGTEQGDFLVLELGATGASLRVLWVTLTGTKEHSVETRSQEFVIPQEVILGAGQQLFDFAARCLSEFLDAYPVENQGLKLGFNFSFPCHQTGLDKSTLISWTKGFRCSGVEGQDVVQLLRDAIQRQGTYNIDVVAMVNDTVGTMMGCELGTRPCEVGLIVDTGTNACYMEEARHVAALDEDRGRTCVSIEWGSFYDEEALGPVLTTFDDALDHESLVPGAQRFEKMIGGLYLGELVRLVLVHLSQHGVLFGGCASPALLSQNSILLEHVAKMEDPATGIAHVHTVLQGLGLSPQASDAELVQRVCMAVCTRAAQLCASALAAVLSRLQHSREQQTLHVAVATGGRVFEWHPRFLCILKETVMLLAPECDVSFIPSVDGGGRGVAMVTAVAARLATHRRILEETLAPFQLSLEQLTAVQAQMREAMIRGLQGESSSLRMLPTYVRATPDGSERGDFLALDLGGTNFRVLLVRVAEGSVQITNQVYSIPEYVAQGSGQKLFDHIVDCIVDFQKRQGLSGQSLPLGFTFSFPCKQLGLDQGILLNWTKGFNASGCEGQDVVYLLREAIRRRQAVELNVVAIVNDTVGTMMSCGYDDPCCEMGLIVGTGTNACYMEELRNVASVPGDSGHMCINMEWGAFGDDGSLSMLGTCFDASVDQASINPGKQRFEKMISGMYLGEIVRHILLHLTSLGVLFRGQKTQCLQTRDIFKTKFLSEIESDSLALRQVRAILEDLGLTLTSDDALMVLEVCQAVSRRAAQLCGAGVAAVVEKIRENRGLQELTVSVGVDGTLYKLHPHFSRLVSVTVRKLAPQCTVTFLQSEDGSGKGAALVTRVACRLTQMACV

Saccharomyces cerevisiae [4] = experiment: Substrate activity against yeast hexokinase as 1:1 Mg complexes at 5.0 mM; method in brief: as §1
Rattus norvegicus = species on record: Rattus norvegicus; experiment: Compound was tested for the affinity to Rat pyruvate kinase relative to the normal substrate. Affinity is expressed as KM (ATP or ADP)/ Ki of inhibitor.; type: functional
[5] = (§2) Extent of inactivation caused by the compound was reported.; type: functional
[6] = molecular target: T1, Hexokinase-2 (Rattus norvegicus); experiment: Time dependent inhibition of hexokinase 2 activity after 6 h, at 5 mM compound
[7] = molecular target: T3, Hexokinase-3 (Rattus norvegicus); experiment: Time dependent inhibition of Hexokinase type III activity after 6 h, at 22 degrees celsius, at 5 mM
[8] = molecular target: T2, Hexokinase-1 (Rattus norvegicus); experiment: Time dependent inhibition of Hexokinase type I activity after 6 h, at 22 degrees celsius, at 5 mM compound
Saccharomyces cerevisiae [9] = experiment: Time dependent inhibition of hexokinase activity after 6 hr, at 22 degrees celsius, with 5 mM ATP derivative in yeast.
[10] = molecular target: Thymidine kinase (Escherichia coli) (UniProt P23331); experiment: Compound was tested for the initial inhibition of thymidine kinase by 1.4 mM compound in the presence of 5.7 mM ATP in Escherichia coli
Sequence of Thymidine kinase (Escherichia coli) (P23331 whole entry, looked up): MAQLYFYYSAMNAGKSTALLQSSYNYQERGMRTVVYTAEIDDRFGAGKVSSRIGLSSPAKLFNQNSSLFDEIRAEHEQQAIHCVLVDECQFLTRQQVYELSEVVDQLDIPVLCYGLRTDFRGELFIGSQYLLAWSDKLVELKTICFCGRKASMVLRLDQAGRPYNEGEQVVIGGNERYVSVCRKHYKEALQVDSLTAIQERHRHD

[11] = molecular target: Thymidine kinase (Escherichia coli) (UniProt P23331); experiment: Compound was tested for the lose of thymidine kinase activity after 6 hr, at 0 degrees celsius, with 10 mM ATP derivative. values were expressed in percent
[12] = Substrate concentration for half maximal velocity was reported for rat hexokinase I
Method in brief: (§3)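 Coupled glucose-6-phosphate dehydrogenase/NADP assay: A340 rate at 22 °C in 0.05 M Tris-HCl pH 7.6 with 6.6 mM MgCl2, 10 mM α-D-glucose and 0.93 mM NADP, nucleotide varied. KM was taken from linear double-reciprocal plots. Rat HK I and III came from electrofocused, dialysed liver extract, HK II from dialysed muscle extract, and yeast HK was isoelectric-focused.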

[13] = Substrate concentration for half maximal velocity was reported for rat hexokinase II; method in brief: as §3
[14] = Substrate concentration for half maximal velocity was reported for rat hexokinase III; method in brief: as §3
[15] = Substrate concentration for half maximal velocity was reported for yeast hexokinase; method in brief: as §3
[16] = Compound was tested for substrate constants with yeast hexokinase. Maximal velocity Vmax was reported
Method in brief: (§4)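 Hexokinase KM and Vmax taken from linear double-reciprocal plots of initial velocity vs. nucleotide level. Assays at 22 °C, coupled to glucose-6-phosphate dehydrogenase (A340), in 0.05 M Tris-HCl pH 7.6 with 6.6 mM MgCl2, 10 mM glucose and 0.93 mM NADP. Yeast HK was isoelectric-focused. Rat HK I and III came from liver, HK II from muscle (male Sprague-Dawley).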

[17] = Compound was tested for substrate constants with rat hexokinase. Maximal velocity Vmax was reported; method in brief: as §4
[18] = as §2
[19] = Tested for the velocity of 2.8 mM compound relative to that of 2.8 mM MgATP in the assay
Method in brief: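 E. coli TK substrate test. 0.5 h after adding inhibitor, the mixture was diluted to 2.8 mM derivative in thymidine assay medium without ATP and with 1.42 mM MnCl2. Incubated 15 min at 37 °C, in the linear range. [14C]TMP formed was compared with that from 2.8 mM ATP under the same conditions.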

[20] = Compound was tested for the affinity relative to the normal substrate. Affinity is expressed as KM (ATP or ADP)/ Ki of inhibitor.

Relative velocity [1]: 1.26
Relative velocity [2]: 1.79
Relative velocity [3]: 2.81
Relative velocity (Saccharomyces cerevisiae [4]): 1.82
inhibition [6]: 41%
inhibition [7]: 47%
inhibition [8]: 35%
inhibition (Saccharomyces cerevisiae [9]): 30%
inhibition [10]: 19%
inhibition [11]: 0%
Compound: O=C(CI)NCCCCCCCCNc1ncnc2c1ncn2[C@@H]1O[C@H](COP(=O)(O)OP(=O)(O)OP(=O)(O)O)[C@@H](O)[C@H]1O
Relative affinity (Rattus norvegicus): 0.011
Inactivation [5]: > 90%

Km [12]: 180 µM
Km [13]: 270 µM
Km [14]: 100 µM
Km [15]: 320 µM
Vmax [16]: 75%
Vmax [17]: 45% and 35% and 23%
Compound: CN(CCCN(C)C(=O)CCCCNc1ncnc2c1ncn2[C@@H]1O[C@H](COP(=O)(O)OP(=O)(O)OP(=O)(O)O)[C@@H](O)[C@H]1O)C(=O)CCCCNC(=O)OCc1ccccc1

Relative inactivation [18]: > 80
Velocity [19]: > 13%
Relative affinity [20]: 0.56
inhibition [6]: 0%
inhibition [7]: 0%
inhibition [8]: 0%
inhibition [10]: 11%
inhibition [11]: 53%
Compound: CN(CCCCN(C)c1ncnc2c1ncn2[C@@H]1O[C@H](COP(=O)(O)OP(=O)(O)OP(=O)(O)O)[C@@H](O)[C@H]1O)C(=O)CCCCCNC(=O)CI
